Active and inactive are the calls of the source.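 The calls were made as follows: active = fitted curve reaches 10% of the positive control caspase activation at or below the top valid tested dose; inactive = signal shifts the opposite way, plus the rest.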

In the first assay the test system is MEWO unprimed cells, caspase-Glo luminescence, 3 h. The assay is described as follows: caspase activation in unprimed MEWO cells, dose response, counter-screen for Bcl2-A1 inhibitor project, cell-based, human MEWO, caspase luminescence, dry powder, set 3 (AID 504346).
Conditions: not given
A digest of the protocol:
(§1)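 Test system: unprimed human MEWO cells engineered to express A1 / Input: 2500 cells/well / Buffer or medium: RPMI-1640 plus 10% FBS / Dosing: compound delivered to cells by pin transfer / Timing: 3 h compound at 37 °C, 1 h reagent at RT / Technique: CaspaseGlo luminescence / Evaluation: caspase activation level per well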
Background: Counterscreens check selectivity or assay interference.
On to `COCCn1c(=O)c([N+](=O)[O-])c(Cl)c2ccccc21`, for which the AC10 was > 35 µM (inactive).

In the case of `Cn1c(=O)c([N+](=O)[O-])c(S(C)(=O)=O)c2ccccc21`, the AC10 is > 35 µM (inactive).

For the molecule `O=c1[nH]c2ccccc2c(Cl)c1[N+](=O)[O-]`, the AC10 is > 35 µM (inactive).

`CC1(C)CCC(c2ccc(Cl)cc2)=C(CN2CCN(c3ccc(C(=O)NS(=O)(=O)c4ccc(N[C@H](CCN5CCOCC5)CSc5ccccc5)c(S(=O)(=O)C(F)(F)F)c4)cc3)CC2)C1`: the AC10 is 3.09 µM.

Turning to `O=c1c([N+](=O)[O-])c(Cl)c2ccccc2n1Cc1ccccc1`, the AC10 is 33.6 µM.

System in the next assay: not listed separately
The description is as above. Conditions: MEWO unprimed cells, caspase-Glo luminescence, 3 h; at 35 µM (top of the series). Put shortly: as §1
In the case of `CCn1c(=O)c([N+](=O)[O-])c(Cl)c2ccccc21`, the caspase activation was 5.44% (inactive).

Regarding `Cn1c(=O)c([N+](=O)[O-])c(Sc2ccccn2)c2ccccc21`, the caspase activation is 3.69% (inactive).

With `C/C(=N\Nc1nc(N2CCCCC2)nc(N2CCCCC2)n1)c1ccc(F)cc1`, the caspase activation was -0.441% (inactive).

Turning to `COCCn1c(=O)c([N+](=O)[O-])c(Sc2ccc(C)cc2)c2ccccc21`, the caspase activation is 1.99% (inactive).

Consider `COc1ccc(CCNc2nc(N3CCCC3)nc(N3CCCC3)n2)cc1OC`, for which the caspase activation is 0.039% (inactive).

Consider `COc1nc2ccccc2c(Sc2ccc(C)cc2)c1[N+](=O)[O-]`, for which the caspase activation is 0.891% (inactive).

Consider `COCCn1c(=O)c(Sc2ccc(C)cc2)c(Sc2ccc(C)cc2)c2ccccc21`, for which the caspase activation is 1.05% (inactive).

Take `CCn1c(=O)c(Sc2ccc(C)cc2)c(Sc2ccc(C)cc2)c2ccccc21`: the caspase activation is 1.36% (inactive).

With `CCn1c(=O)c([N+](=O)[O-])c(Sc2ccc(C)cc2)c2ccccc21`, the caspase activation is 2.11% (inactive).

With `Cn1c(=O)c([N+](=O)[O-])c(Cl)c2ccccc21`, the caspase activation was 8.42% (inactive).

For the molecule `COc1ccc(N2CCN(c3nc(NCCc4ccc(OC)c(OC)c4)nc(N4CCOCC4)n3)CC2)cc1`, the caspase activation was -0.115% (inactive).

For `Cc1ccc(Sc2c(Sc3ccc(C)cc3)c3ccccc3n(C)c2=O)cc1`, the caspase activation was 0.838% (inactive).

For the molecule `Cc1ccc(Sc2c([N+](=O)[O-])c(=O)n(C)c3ccccc23)cc1`, the caspase activation is 1.27% (inactive).

`COc1ccc(CCNc2nc(N3CCOCC3)nc(N3CCOCC3)n2)cc1OC`: the caspase activation is 0.746% (inactive).

With `Cc1ccc(Sc2c([N+](=O)[O-])c(=O)n(Cc3ccccc3)c3ccccc23)cc1`, the caspase activation is 0.173% (inactive).

For the molecule `O=c1[nH]c2ccccc2c(O)c1[N+](=O)[O-]`, the caspase activation is -0.15% (inactive).

For `Cc1ccc(Sc2c(Sc3ccc(C)cc3)c3ccccc3n(Cc3ccccc3)c2=O)cc1`, the caspase activation was 0.136% (inactive).

Take `Cc1ccc(S(=O)(=O)c2c([N+](=O)[O-])c(=O)n(C)c3ccccc23)cc1`: the caspase activation was 2.24% (inactive).

Turning to `COc1c([N+](=O)[O-])c(=O)n(C)c2ccccc12`, the caspase activation was -0.158% (inactive).

With `COc1nc2ccccc2c(Cl)c1[N+](=O)[O-]`, the caspase activation was 0.103% (inactive).

For `Cn1c(=O)c(Sc2ccccn2)c(Sc2ccccn2)c2ccccc21`, the caspase activation was -0.272% (inactive).

Take `O=C(COc1ccc(Cl)cc1Cl)NNc1nc(N2CCOCC2)nc(N2CCOCC2)n1`: the caspase activation was -0.692% (inactive).
